Measured values: paper PMC6226115 (Clinical and Translational Science, 2018)
“Also recorded” adds a separate entry of the source. Marks after values point to notes of the source that are not given here.

How the values were obtained:
[1] = Phase I safety and tolerability; format: in vivo, human
Procedure, shortened: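 In a nonrandomised, open-label phase I study, healthy men received 5, 10, 25 or 50 mg once daily for 14 days, with CSF sampled through a lumbar catheter. Safety was scored as the number of subjects with adverse events and summarised descriptively.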

[2] = Phase I pharmacokinetics in plasma and CSF, multiple dosing over 14 days; format: in vivo, human; conditions: for AUC0–14: after first dose, geometric mean (% gCV); for Tmax / Cmax: male, human, po
Procedure, shortened: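 Healthy males received 5–50 mg orally once daily for 14 days. CSF was collected hourly via lumbar catheter for 14 h after dose 1 and by puncture before the last dose. Plasma was sampled hourly on days 1 and 14, every 24 h on days 2–4 and every 48 h on days 6–12. Drug was measured by validated HPLC-MS/MS with noncompartmental analysis. Steady state was judged from trough plasma concentrations (days 2–14) using pairwise 95% CIs.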

[3] = Compound levels in rat plasma and CSF; format: in vivo; conditions: plasma, po
Procedure, shortened: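 Adult male Wistar rats (200–220 g) were given a single oral dose of 0.2, 0.6 or 2 mg/kg in 0.5% Natrosol with 0.01% Tween-80 (n = 8 per group). At 90 min, under s.c. inactin/ketavet anaesthesia, blood and cisterna magna CSF were taken. Plasma was stored at −20°C and CSF at −70°C. Drug was measured by HPLC-MS/MS, and CSF/plasma ratio was derived.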

[4] = 50 mg once daily for 14 days (n = 5)
[5] = total on-treatment, all doses (n = 25)

## C[C@@H](Oc1ccc(S(C)(=O)=O)cc1C(=O)N1C[C@@H]2C[C@]2(c2cc(C(F)(F)F)on2)C1)C(F)(F)F [BI 425809]
[1]; [4]
  Gingivitis, subjects with AE: 0 n (%)
  Muscle spasms, subjects with AE: 0 n (%)
  Musculoskeletal stiffness, subjects with AE: 0 n (%)
  Nasopharyngitis, subjects with AE: 1 (20.0) n (%)
  Nausea, subjects with AE: 0 n (%)
  Neck pain, subjects with AE: 1 (20.0) n (%)
  Paraesthesia, subjects with AE: 0 n (%)
  Procedural headache, subjects with AE: 3 (60.0) n (%)
  Procedural pain, subjects with AE: 0 n (%)
  Somnolence, subjects with AE: 0 n (%)
  Tension headache, subjects with AE: 0 n (%)
  Total with AEs (treatment-emergent): 4 (80.0) n (%)
  Upper abdominal pain, subjects with AE: 0 n (%)
  Vomiting, subjects with AE: 0 n (%)
  Wound, subjects with AE: 0 n (%)
[1]; healthy male volunteers, 5 to 50 mg for 14 days
  AEs of special interest, deaths, serious AEs on-treatment: no protocol‐specified AEs of special interest, deaths, or other serious AEs reported
[1]; healthy male volunteers, multiple oral doses 5 to 50 mg for 14 days
  Safety and tolerability (in words): safe and well tolerated; also recorded: generally well tolerated; also recorded: well tolerated, with no indication of safety concerns
[1]; of the 25 subjects treated (8 subjects)
  Subjects reporting back pain: 32.0%
[1]; of the 25 subjects treated (16 subjects)
  Subjects reporting procedural headache: 64.0%
[1]; of the 25 subjects treated (22 subjects)
  Subjects reporting at least one treatment-emergent AE: 88.0%
[1]; [5]
  Abdominal pain, subjects with AE: 1 (4.0) n (%)
  Back pain, subjects with AE: 8 (32.0) n (%)
  Catheter site pain, subjects with AE: 1 (4.0) n (%)
  Diarrhea, subjects with AE: 1 (4.0) n (%)
  Dizziness, subjects with AE: 2 (8.0) n (%)
  Dry mouth, subjects with AE: 1 (4.0) n (%)
  Fatigue, subjects with AE: 2 (8.0) n (%)
  Gingivitis, subjects with AE: 1 (4.0) n (%)
  Muscle spasms, subjects with AE: 1 (4.0) n (%)
  Musculoskeletal stiffness, subjects with AE: 1 (4.0) n (%)
  Nasopharyngitis, subjects with AE: 1 (4.0) n (%)
  Nausea, subjects with AE: 5 (20.0) n (%)
  Neck pain, subjects with AE: 3 (12.0) n (%)
  Paraesthesia, subjects with AE: 1 (4.0) n (%)
  Procedural headache, subjects with AE: 16 (64.0) n (%)
  Procedural pain, subjects with AE: 1 (4.0) n (%)
  Somnolence, subjects with AE: 1 (4.0) n (%)
  Tension headache, subjects with AE: 1 (4.0) n (%)
  Total with AEs (treatment-emergent): 22 (88.0) n (%)
  Upper abdominal pain, subjects with AE: 1 (4.0) n (%)
  Vomiting, subjects with AE: 4 (16.0) n (%)
  Wound, subjects with AE: 1 (4.0) n (%)
[1]; two subjects of 25 (5-mg and 10-mg dose groups), AEs not considered drug-related
  Subjects who discontinued due to AEs: 8.0%
[2]; CSF, 5 mg oral, n = 6
  AUC0–14: 0.0299 µM·h
[2]; CSF, 10 mg oral, n = 6
  AUC0–14: 0.0598 µM·h
[2]; CSF, 25 mg oral, n = 6
  AUC0–14: 124.0 (27.2) ^e nM
[2]; CSF, 50 mg oral, n = 5
  AUC0–14: 0.26 µM·h
[2]; healthy volunteers, once daily dosing, trough plasma concentrations
  Steady state achieved by: ≤ 6 days
[2]; CSF
  Tmax: 5 to 8 h
[2]; CSF, 5 mg
  Cmax: 2.9 nM
  Tmax: 8 h
[2]; CSF, 10 mg
  Cmax: 5.6 nM
  Tmax: 5.5 h
[2]; CSF, 25 mg
  Cmax: 12.2 nM
  Tmax: 6.1 h
[2]; CSF, 50 mg
  Cmax: 25 nM
  Tmax: 8.1 h
[2]; plasma
  Tmax: 3 to 5 h
[2]; plasma, 5 mg
  Cmax: 42.3 nM
  Tmax: 5 h
[2]; plasma, 10 mg
  Cmax: 85.6 nM
  Tmax: 4.5 h
[2]; plasma, 25 mg
  Cmax: 176 nM
  Tmax: 3 h
[2]; plasma, 50 mg
  Cmax: 328 nM
  Tmax: 5 h
[2]; plasma, 5 mg oral, n = 6
  AUC0–14: 0.421 µM·h
[2]; plasma, 10 mg oral, n = 6
  AUC0–14: 0.829 µM·h
[2]; plasma, 25 mg oral, n = 7
  AUC0–14: 1,840 (24.2) ^d nM
[2]; plasma, 50 mg oral, n = 5
  AUC0–14: 3.3 µM·h
[3]; 0.2 mg/kg
  concentration at 90 min: 79 nM
[3]; 0.6 mg/kg
  concentration at 90 min: 217 nM
[3]; 2 mg/kg
  concentration at 90 min: 723 nM
